Inhibition and IC50 data for 28 compounds are collected here from ChEMBL document CHEMBL3739314, “Discovery of Nanomolar Dengue and West Nile Virus Protease Inhibitors Containing a 4-Benzyloxyphenylglycine Residue” (J Med Chem, 2015).

In one assay the target is Trypsin (Homo sapiens) (UniProt P07477+P07478+P35030). Kind of assay: Inhibition of trypsin (unknown origin) using Boc-Val-Pro-Arg-AMC as substrate at 25 uM preincubated with protein for 15 mins followed by substrate addition by continuous fluorimetric assay relative to control.
Assay [1] addresses Prothrombin (Homo sapiens) (UniProt P00734). Kind of assay: Inhibition of thrombin (unknown origin) using Boc-Val-Pro-Arg-AMC as substrate at 25 uM preincubated with protein for 15 mins followed by substrate addition measured for 10 mins by continuous fluorimetric assay relative to control.
The next assay has as its system West Nile virus. Briefly: Inhibition of West Nile virus NS2B-NS3 protease using 2-Abz-Gly-Leu-Lys-Arg-Gly-Gly-[…]-Tyr-NH2 as substrate at 50 uM preincubated with protein for 15 mins followed by substrate addition measured for 15 mins by FRET assay. The method, boiled down: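 Linked WNV NS2B-NS3 protease (150 nM) was preincubated 15 min with inhibitor (50 μM final) in 50 mM Tris-HCl pH 9, 10% ethylene glycol, 0.0016% Brij 58. […] Percent inhibition was taken from the slope relative to the no-inhibitor control, in triplicate.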

A short description of assay [2]: Inhibition of West Nile virus NS2B-NS3 protease using 2-Abz-Gly-Leu-Lys-Arg-Gly-Gly-[…]-Tyr-NH2 as substrate preincubated with protein for 15 mins followed by substrate addition measured for 15 mins by FRET assay. The method in brief:
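WNV NS2B-NS3 linked construct at 75 nM (40 nM in one case) in pH 9 Tris buffer, preincubated 15 min with eight inhibitor concentrations (ranges 0–1 up to 0–50 μM). Substrate was 50 μM, with FRET readout over 15 min. IC50 was fitted from triplicates.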

The nature of assay [3]: Inhibition of Dengue virus serotype-2 NS2B-NS3 protease using 2-Abz-Nle-Lys-Arg-Arg-Ser-(3-NO2)-Tyr-NH2 as substrate preincubated with protein for 15 mins followed by substrate addition measured for 15 mins by FRET assay. More on the design: species or system dengue virus type 2. The method in brief:
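DENV-2 NS2B-NS3 linked construct at 30 nM (15 nM in some cases), same pH 9 Tris buffer, 15 min preincubation and FRET read-out. Eight inhibitor concentrations spanned 0–1, 0–2, 0–6 or 0–50 μM, with substrate at 50 μM. IC50 was fitted from triplicates.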

Activity calls are given as the source filed them. The rule behind the calls is not given here.

By inhibition is commonly meant the drop in the measured response relative to a control, in per cent. What is called IC50 is the concentration that inhibits the measured activity by half. Higher therefore signals weaker potency. Consider `CC(C)(C)c1ccc(COc2ccc([C@@H](NC(=O)[C@H](CCCCN)NC(=O)[C@H](CCCNC(=N)N)NC(=O)c3cc4sccc4s3)C(N)=O)cc2)cc1`, for which the inhibition entry (at Trypsin (Homo sapiens); in assay [1]) was “inactive” throughout. The inhibition in the assay on West Nile virus was 94.1%. In addition, the results for the IC50 in assay [2] and in assay [3] were 15900 nM and 157 nM, respectively.

For `N=C(N)NCCC[C@H](NC(=O)c1cc(-c2ccccc2)cs1)C(=O)N[C@@H](CCCCN)C(=O)N[C@@H](C(N)=O)c1ccc(OCc2c(Cl)cccc2Cl)cc1`, the inhibition entry (on Trypsin (Homo sapiens); in assay [1]) was “inactive” in each case. Further, the inhibition in the assay on West Nile virus was determined as 98%. Further, the IC50 in assay [2] came to 221 nM; in assay [3] it was 129 nM.

Take `N=C(N)NCCC[C@H](NC(=O)c1nccs1)C(=O)N[C@@H](CCCCN)C(=O)N[C@@H](C(N)=O)c1ccc(OCc2c(Cl)cccc2Cl)cc1`: the inhibition entry (at Trypsin (Homo sapiens); in assay [1]) was “inactive” in each case. In addition, the inhibition with West Nile virus was 99.1%. The values for the IC50 in assay [2] and in assay [3] were 166 nM and 50 nM, respectively.

Take `N=C(N)NCCC[C@H](NC(=O)c1cccs1)C(=O)N[C@@H](CCCCN)C(=O)N[C@@H](C(N)=O)c1ccc(OCC(=O)c2ccc(Br)cc2)cc1`: the results for the inhibition at Trypsin (Homo sapiens) and in the assay with West Nile virus were 59% and 99.4%, respectively. Further, the inhibition result in assay [1] is “inactive”. For the same compound, the IC50 in assay [2] came to 487 nM; in assay [3], 148 nM.

In the case of `N=C(N)NCCC[C@H](NC(=O)c1cccs1)C(=O)N[C@@H](CCCCN)C(=O)N[C@@H](C(N)=O)c1ccc(OCc2ccccc2)cc1`, the results for the inhibition (in assay [1]; with West Nile virus) were under 30% and 98%, respectively. For the same compound, the IC50 in assay [2] is 296 nM; in assay [3] it was 109 nM.

In the case of `N=C(N)NCCC[C@H](NC(=O)c1ccccc1)C(=O)N[C@@H](CCCCN)C(=O)N[C@@H](C(N)=O)c1ccc(OCc2ccc(Br)cc2)cc1`, the figures for the inhibition (in assay [1]; with West Nile virus) were under 30% and 99.2%, respectively. Further, the figures for the IC50 in assay [2] and in assay [3] were 308 nM and 236 nM, respectively.

As for `N=C(N)NCCC[C@H](NC(=O)c1cc2sccc2s1)C(=O)N[C@@H](CCCCN)C(=O)N[C@@H](C(N)=O)c1ccc(OCc2ccccc2C(F)(F)F)cc1`, the inhibition entry (at Trypsin (Homo sapiens); in assay [1]) was “inactive” each time. The inhibition in the assay with West Nile virus came to 97.5%. The IC50 in assay [3] worked out at 197 nM.

As to `N=C(N)NCCC[C@H](NC(=O)c1ccccc1)C(=O)N[C@@H](CCCCN)C(=O)N[C@@H](C(N)=O)c1ccc(OCc2cccc(Cl)c2)cc1`, the inhibition was under 30% in assay [1] and 102% in the assay with West Nile virus. The IC50 was determined as 321 nM in assay [2] and 186 nM in assay [3].

With `N=C(N)NCCC[C@H](NC(=O)c1ccccc1)C(=O)N[C@@H](CCCCN)C(=O)N[C@@H](C(N)=O)c1ccc(OCC(=O)c2ccccc2)cc1`, the inhibition in assay [1] was under 30%; with West Nile virus, 98.8%. Also, the 50% inhibitory concentration (IC50) in assay [2] was determined as 508 nM; in assay [3], 486 nM.

Regarding `N=C(N)NCCC[C@H](NC(=O)c1cccs1)C(=O)N[C@@H](CCCCN)C(=O)N[C@@H](C(N)=O)c1ccc(OCc2ccc(F)cc2)cc1`, the inhibition result (on Trypsin (Homo sapiens); in assay [1]) was “inactive” in each case. For the same compound, the inhibition in the assay on West Nile virus amounted to 101%. The IC50 in assay [2] came out at 216 nM; in assay [3], 61 nM.

As to `N=C(N)NCCC[C@H](NC(=O)C1CC1)C(=O)N[C@@H](CCCCN)C(=O)N[C@@H](C(N)=O)c1ccc(OCc2ccccc2)cc1`, the inhibition was under 30% in assay [1] and 100% with West Nile virus. Besides, the IC50 in assay [2] was 1660 nM; in assay [3], 805 nM.

For the compound `N=C(N)NCCC[C@H](NC(=O)c1cccs1)C(=O)N[C@@H](CCCCN)C(=O)N[C@@H](C(N)=O)c1ccc(OCc2ccc(Br)cc2)cc1`, the inhibition result (on Trypsin (Homo sapiens); in assay [1]) was “inactive” throughout. In the assay on West Nile virus, the inhibition came to 99.2%. Besides, the values for the half-maximal inhibitory concentration (IC50) in assay [2] and in assay [3] were 150 nM and 71 nM, respectively.

For the compound `N=C(N)NCCC[C@H](NC(=O)C1CCC1)C(=O)N[C@@H](CCCCN)C(=O)N[C@@H](C(N)=O)c1ccc(OCc2ccccc2)cc1`, the inhibition in assay [1] is under 30%; in the assay with West Nile virus it was 98%. Moreover, the IC50 amounted to 434 nM in assay [2] and 631 nM in assay [3].

`N=C(N)NCCC[C@H](NC(=O)c1ccccc1)C(=O)N[C@@H](CCCCN)C(=O)N[C@@H](C(N)=O)c1ccc(OCc2ccc(F)cc2)cc1`: the figures for the inhibition (in assay [1]; in the assay with West Nile virus) were under 30% and 100%, respectively. Also, the IC50 is 349 nM in assay [2] and 196 nM in assay [3].

Regarding `N=C(N)NCCC[C@H](NC(=O)c1cc2ccccc2s1)C(=O)N[C@@H](CCCCN)C(=O)N[C@@H](C(N)=O)c1ccc(OCc2c(Cl)cccc2Cl)cc1`, the inhibition entry (on Trypsin (Homo sapiens); in assay [1]) was “inactive” in each case. Besides, in the assay with West Nile virus, the inhibition was found to be 95.9%. In assay [3], this compound displayed an IC50 of 183 nM.

Consider `N=C(N)NCCC[C@H](NC(=O)c1cc2sccc2s1)C(=O)N[C@@H](CCCCN)C(=O)N[C@@H](C(N)=O)c1ccc(OCc2ccc(Cl)cc2)cc1`, for which the inhibition result (on Trypsin (Homo sapiens); in assay [1]) was “inactive” in each case. For the same compound, the inhibition in the assay with West Nile virus worked out at 93.8%. In assay [3], this compound displayed an IC50 of 170 nM.

On to `N=C(N)NCCC[C@H](NC(=O)c1ccccc1)C(=O)N[C@@H](CCCCN)C(=O)N[C@@H](C(N)=O)c1ccc(OCc2ccc(Cl)cc2)cc1`, for which the figures for the inhibition (in assay [1]; with West Nile virus) were under 30% and 102%, respectively. Besides, the IC50 turned out to be 486 nM in assay [2] and 143 nM in assay [3].

In the case of `N=C(N)NCCC[C@H](NC(=O)c1ccccc1F)C(=O)N[C@@H](CCCCN)C(=O)N[C@@H](C(N)=O)c1ccc(OCc2ccccc2)cc1`, the inhibition was under 30% in assay [1] and 100% in the assay on West Nile virus. The 50% inhibitory concentration (IC50) in assay [2] worked out at 1290 nM; in assay [3], 340 nM.

As to `N=C(N)NCCC[C@H](NC(=O)c1ccccc1C(F)(F)F)C(=O)N[C@@H](CCCCN)C(=O)N[C@@H](C(N)=O)c1ccc(OCc2ccccc2)cc1`, the inhibition in assay [1] is under 30%; with West Nile virus, 98.7%. Also, the IC50 worked out at 434 nM in assay [2] and 301 nM in assay [3].

For `N=C(N)NCCC[C@H](NC(=O)c1ccco1)C(=O)N[C@@H](CCCCN)C(=O)N[C@@H](C(N)=O)c1ccc(OCc2ccccc2)cc1`, the figures for the inhibition (in assay [1]; in the assay on West Nile virus) were under 30% and 98.1%, respectively. The IC50 stood at 507 nM in assay [2] and 479 nM in assay [3].

In the case of `COc1cccc(COc2ccc([C@@H](NC(=O)[C@H](CCCCN)NC(=O)[C@H](CCCNC(=N)N)NC(=O)c3nccs3)C(N)=O)cc2)c1`, the inhibition entry (on Trypsin (Homo sapiens); in assay [1]) was “inactive” each time. Further, the inhibition in the assay with West Nile virus was determined as 100%. Also, the IC50 was determined as 273 nM in assay [2] and 47 nM in assay [3].

For `N=C(N)NCCC[C@H](NC(=O)c1ccsc1)C(=O)N[C@@H](CCCCN)C(=O)N[C@@H](C(N)=O)c1ccc(OCc2ccccc2)cc1`, the results for the inhibition (in assay [1]; with West Nile virus) were under 30% and 98.2%, respectively. Further, the IC50 worked out at 490 nM in assay [2] and 179 nM in assay [3].

As to `N=C(N)NCCC[C@H](NC(=O)c1cc(-c2ccccc2)cs1)C(=O)N[C@@H](CCCCN)C(=O)N[C@@H](C(N)=O)c1ccc(OCc2ccccc2)cc1`, the values for the inhibition (in assay [1]; in the assay with West Nile virus) were under 30% and 98.6%, respectively. Further, the IC50 in assay [2] is 398 nM; in assay [3], 304 nM.

For the compound `N#Cc1ccc(COc2ccc([C@@H](NC(=O)[C@H](CCCCN)NC(=O)[C@H](CCCNC(=N)N)NC(=O)c3ccccc3)C(N)=O)cc2)cc1`, the inhibition in assay [1] is under 30%; with West Nile virus, 99.9%. Besides, the IC50 was found to be 213 nM in assay [2] and 399 nM in assay [3].

Turning to `N=C(N)NCCC[C@H](NC(=O)c1cc2ccccc2s1)C(=O)N[C@@H](CCCCN)C(=O)N[C@@H](C(N)=O)c1ccc(OCc2ccccc2C(F)(F)F)cc1`, the inhibition entry (on Trypsin (Homo sapiens); in assay [1]) was “inactive” in each case. For the same compound, the inhibition in the assay with West Nile virus amounted to 93.1%. In assay [3], the IC50 was 243 nM.

`N=C(N)NCCC[C@H](NC(=O)c1ccc(Cl)s1)C(=O)N[C@@H](CCCCN)C(=O)N[C@@H](C(N)=O)c1ccc(OCc2ccccc2)cc1`: the inhibition was under 30% in assay [1] and 98.4% in the assay with West Nile virus. In addition, the figures for the IC50 in assay [2] and in assay [3] were 457 nM and 177 nM, respectively.

Consider `N=C(N)NCCC[C@H](NC(=O)c1ccccc1)C(=O)N[C@@H](CCCCN)C(=O)N[C@@H](C(N)=O)c1ccc(OCc2ccc(Cl)c(Cl)c2)cc1`, for which the inhibition in assay [1] was under 30%; in the assay on West Nile virus, 97.8%. The figures for the IC50 in assay [2] and in assay [3] were 615 nM and 177 nM, respectively.

Regarding `CC(C)(C)c1ccc(COc2ccc([C@@H](NC(=O)[C@H](CCCCN)NC(=O)[C@H](CCCNC(=N)N)NC(=O)c3sccc3Cl)C(N)=O)cc2)cc1`, the inhibition entry (on Trypsin (Homo sapiens); in assay [1]) was “inactive” each time. In addition, the inhibition in the assay with West Nile virus worked out at 85.2%. Besides, half-maximal inhibition in assay [3] (IC50) was put at 121 nM.
